In series [1] the test system is Liver microsomes. The note with it: human, 1 µM.
Series [2] concerns Mus musculus. Nature of the series: Toxicity in Plasmodium berghei NK65 infected BALB/c mice (Mus musculus) at 100 mg/kg, perorally administered every 4 hrs x 10 doses followed by every 6 hrs x 6 doses schedule. Type of series: organism-based. More on the design: dose 100 mg/kg, route oral. As to conditions: in vivo, po. An outline of the steps: (§1)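 P. berghei-infected female BALB/c mice dosed by oral gavage in 0.5% CMC/0.4% Tween-80/0.5% benzyl alcohol. Tail bleeds and body weighing done daily. Animals monitored for ill effects and euthanized when the no-drug controls lost 20% of their pre-infection body weight.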

Series [3] concerns Liver microsomes. The note with it: human, 1 µM. This is another data set of the same source.
Series [4] is described as follows: Plasma concentration in Swiss mouse at 50 mg/kg, po administered as single dose for 240 mins. Details: dose 50 mg/kg, route oral. The note with it: read-out: C0. In kind it is ADME, organism-based. The gist of the method: (§2)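 Nonfasted male Swiss outbred mice, 23-33 g, fed ad libitum. Single oral gavage as a suspension in 0.5% CMC, 0.5% benzyl alcohol, 0.4% Tween-80. One cardiac-puncture blood sample per mouse per time point. Plasma analysed by LC-MS/MS after acetonitrile precipitation, with diazepam as internal standard and a plasma calibration curve. PK parameters taken from mean concentration-time profiles.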

Series [5] deals with Mus musculus. Nature of the series: Plasma concentration in Swiss mouse at 50 mg/kg, po administered as single dose. In kind it is ADME, organism-based. The note with it: in vivo. More on the design: dose 50 mg/kg, route oral. An outline of the steps: as §2
The subject of series [6] is Plasmodium berghei. Nature of the series: Antimalarial activity as reduced parasitaemia against Plasmodium berghei NK65 infected BALB/c mice (Mus musculus) at 100 mg/kg peroral dose at 10x4hrs then 6x6hrs. More on the design: dose 100 mg/kg. In kind it is functional, organism-based. The gist of the method: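 Female BALB/c mice, 8-10 weeks old, infected ip with 2 × 10^7 infected erythrocytes 24 h before dosing; ≥0.1% parasitemia verified. Oral gavage in 0.5% CMC/0.4% Tween-80/0.5% benzyl alcohol every 4 h × 10 doses, then every 6 h × 6 doses (n = 6 per group), against vehicle controls. Parasitemia counted daily by light microscopy of Wright-Giemsa stained thin tail-blood smears.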

For series [7], the system named is Plasmodium berghei. Nature of the series: (§3) Antimalarial activity as reduced growth at day 5 in Plasmodium berghei NK65 infected BALB/c mice (Mus musculus) at 50 mg/kg peroral dose over 4 days. In kind it is functional. Details: scale not given: the % may be the effect or the level left. The note with it: route oral. An outline of the steps:
(§4)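 Female BALB/c mice, 8-10 weeks old, infected ip with 2 × 10^7 infected erythrocytes 24 h before the first dose; ≥0.1% parasitemia confirmed first. Dosing by oral gavage in 0.5% CMC/0.4% Tween-80/0.5% benzyl alcohol, once daily (n = 3) or twice daily (n = 5) on days 1-4, with vehicle controls. Parasitemia counted daily from Wright-Giemsa thin tail-blood smears; suppression reported on day 5.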

Series [8] deals with Mus musculus. Nature of the series: Plasma concentration in Swiss mouse at 20 mg/kg, po administered as single dose. More on the design: dose 20 mg/kg, route oral. Type of series: ADME, organism-based. As to conditions: in vivo. An outline of the steps: as §2
For series [9], the system named is Mus musculus. As to the kind of experiment: Toxicity in Plasmodium berghei NK65 infected BALB/c mice (Mus musculus) at 50 mg/kg, perorally bid for 4 days measured on day 5 postinfection. As to conditions: in vivo, po, 96 h. In kind it is organism-based. Details: dose 50 mg/kg, route oral. An outline of the steps:
as §1

Series [10] deals with Plasmodium berghei. Described as §3. Details: scale not given: the % may be the effect or the level left. Type of series: functional. The note with it: route oral. The gist of the method:
as §4
This is another data set of the same source.

Series [11] is described as follows: Half life in Swiss mouse at 50 mg/kg, po administered as single dose. The note with it: in vivo. In kind it is ADME, organism-based. More on the design: dose 50 mg/kg, route oral. An outline of the steps:
as §2

For series [12], the system named is Mus musculus. Nature of the series: Toxicity in Plasmodium berghei NK65 infected BALB/c mice (Mus musculus) at 50 mg/kg, perorally qd for 4 days measured on day 5 postinfection. More on the design: dose 50 mg/kg, route oral. In kind it is organism-based. The note with it: in vivo, po, 96 h. An outline of the steps: as §1
Series [13] relates to Mus musculus. Nature of the series: Toxicity in Swiss mouse at 50 mg/kg, po administered as single dose. In kind it is organism-based. More on the design: dose 50 mg/kg, route oral. The note with it: in vivo. An outline of the steps:
(§5)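 Nonfasted male Swiss outbred mice, 23-33 g, given a single oral gavage dose suspended in 0.5% CMC/0.5% benzyl alcohol/0.4% Tween-80, then watched for adverse reactions over the plasma sampling period.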

Series [14] deals with Mus musculus. Nature of the series: Toxicity in Swiss mouse at 20 mg/kg, po administered as single dose. In kind it is organism-based. The note with it: in vivo. More on the design: dose 20 mg/kg, route oral. An outline of the steps: as §5
Series [15] in a line: Plasma concentration in Swiss mouse at 50 mg/kg, po administered as single dose for 16 hrs. In kind it is ADME, organism-based. More on the design: dose 50 mg/kg, route oral. An outline of the steps: as §2

The source made the active and inactive calls.

As usually defined, the half-life is the time needed for the level to fall by half in the phase considered.

As for `Cc1cc(Nc2ccc3cc4ccccc4cc3c2)n2ncnc2n1`, in the series on Liver microsomes [1], the t1/2 came out at 0.717 h. Moreover, the Activity result in the series with Mus musculus [2] is “Non-toxic”. Further, the CL in the series on Liver microsomes [3] worked out at 37 µL/min/mg. In addition, in [4], the concentration at 4 h came out at 1000 nM. In the series on Mus musculus [5], this compound displayed a concentration of 2000 nM. The result in the series on Plasmodium berghei [6] was inactive.

In the case of `Cc1cc(Nc2ccc(C(F)(F)F)cc2)n2ncnc2n1`, in the series on Liver microsomes [1], the t1/2 worked out at 3.83 h. In addition, the Activity was 95% in the series on Plasmodium berghei [7]; “Non-toxic” with Mus musculus [9]; 71% in the series with Plasmodium berghei [10]; “Non-toxic” in the series with Mus musculus [12]; “Non-toxic” with Mus musculus [13]; “Non-toxic” with Mus musculus [14]. In addition, the CL in the series on Liver microsomes [3] stood at 7.5 µL/min/mg. For the same compound, the concentration in the series with Mus musculus [8] was 7900 nM; in the series on Mus musculus [5] it was 27600 nM. Further, the half-life in [11] is 3 h. The same compound had a concentration at 16 h in series [15] of 1000 nM.

The compound `Cc1cc(Nc2ccc3ccccc3c2)n2ncnc2n1` came in with a t1/2 with Liver microsomes [1] of 0.3 h. Also, the Activity result in the series with Mus musculus [2] is on record as “Non-toxic”. The compound further gave a CL with Liver microsomes [3] of 96 µL/min/mg. In addition, in the series on Mus musculus [5], the concentration worked out at 2000 nM. In the series on Plasmodium berghei [6], the outcome was inactive.
